The record followed here is ChEMBL document CHEMBL2331476, “A novel semisynthetic flavonoid 7-O-galloyltaxifolin upregulates heme oxygenase-1 in RAW264.7 cells via MAPK/Nrf2 pathway” (J Med Chem, 2013).

The test system of series [1] is RAW264.7. As to the kind of experiment: Induction of ROS generation in mouse RAW264.7 cells at 25 uM after 2 hrs by flow cytometric analysis. It is filed as functional. In short, it runs like this: (§1)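 Serum-starved RAW264.7 cells treated 2 h at 10-50 μM; 100 μM TBHP for 30 min as positive control. Medium replaced, cells loaded with 10 μM carboxy-H₂DCFDA for 15 min at 37 °C. Flow cytometry (488 nm excitation, 525 nm emission, 10,000 events) gave percentage of cells with raised ROS; mean ± SD of three experiments.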

For series [2], the target named is Mitogen-activated protein kinase 8 (Mus musculus) (UniProt Q91Y86). As to the kind of experiment: Activation of JNK1 in mouse RAW264.7 cells assessed as phosphorylation at Thr183/Tyr185 at 50 uM after 30 mins to 4 hrs by Western blotting analysis. It is filed as cell-based. The following applies: TDE = time-dependent effect. In short, it runs like this: (§2)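 Serum-starved RAW264.7 cells exposed in serum-free medium for 30 min to 4 h; 5 μM anisomycin for 30 min as positive control. Whole-cell lysates (30 μg/lane) blotted for JNKs dually phosphorylated at Thr183/Tyr185 and total JNKs, chemiluminescent detection.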
Chain of Mitogen-activated protein kinase 8 (Mus musculus) (Q91Y86 whole entry): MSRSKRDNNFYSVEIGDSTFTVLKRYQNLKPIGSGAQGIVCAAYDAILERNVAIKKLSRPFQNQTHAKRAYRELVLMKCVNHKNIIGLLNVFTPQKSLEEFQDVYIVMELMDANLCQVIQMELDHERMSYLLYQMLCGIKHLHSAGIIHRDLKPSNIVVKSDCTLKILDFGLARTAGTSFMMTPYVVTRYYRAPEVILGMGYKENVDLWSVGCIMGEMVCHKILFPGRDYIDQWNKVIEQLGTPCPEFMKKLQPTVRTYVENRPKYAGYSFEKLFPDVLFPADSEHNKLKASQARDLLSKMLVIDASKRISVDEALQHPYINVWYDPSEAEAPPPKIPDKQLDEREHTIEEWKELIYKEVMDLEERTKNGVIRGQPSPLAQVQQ

Series [3] relates to RAW264.7. As to the kind of experiment: Stability in mouse RAW264.7 cells assessed as gallic acid level at 50 uM after 6 hrs by HPLC/MS analysis. The following applies: raw264.7, 6 h. It is filed as ADME, cell-based.
For series [4], the target named is T1, Nuclear factor erythroid 2-related factor 2 (Mus musculus) (UniProt Q60795).
T1 sequence (whole entry): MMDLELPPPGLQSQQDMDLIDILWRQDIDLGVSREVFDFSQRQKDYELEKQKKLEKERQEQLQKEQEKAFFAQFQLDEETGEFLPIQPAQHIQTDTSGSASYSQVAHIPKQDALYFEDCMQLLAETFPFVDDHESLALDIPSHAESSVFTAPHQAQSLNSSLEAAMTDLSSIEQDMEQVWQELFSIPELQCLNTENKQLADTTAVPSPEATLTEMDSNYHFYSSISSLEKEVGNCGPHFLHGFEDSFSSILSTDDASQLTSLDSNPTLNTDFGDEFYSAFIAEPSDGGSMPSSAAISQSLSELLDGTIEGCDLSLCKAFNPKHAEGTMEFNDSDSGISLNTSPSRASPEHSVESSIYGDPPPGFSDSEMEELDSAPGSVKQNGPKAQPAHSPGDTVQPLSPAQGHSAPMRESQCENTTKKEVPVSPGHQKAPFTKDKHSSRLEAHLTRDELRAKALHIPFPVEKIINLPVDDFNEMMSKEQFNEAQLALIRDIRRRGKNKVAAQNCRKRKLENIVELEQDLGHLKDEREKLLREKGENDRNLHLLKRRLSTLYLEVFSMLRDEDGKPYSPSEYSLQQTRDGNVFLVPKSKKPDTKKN
As to the kind of experiment: Activation of Nrf2 in mouse RAW264.7 cells assessed as upregulation of Hmox1 gene expression at 50 uM after 6 hrs by real-time PCR analysis relative to GAPDH mRNA expression. It is filed as cell-based. In short, it runs like this:
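Serum-starved RAW264.7 cells were exposed for 6 h in serum-free medium against a 0.1% DMSO control. Total RNA (2 μg) was reverse-transcribed, then TaqMan qPCR run for Hmox1 and Gapdh over 40 cycles. Crossing points were taken by second-derivative maximum, and fold change calculated by the 2^−ΔΔCT method normalized to Gapdh. Mean ± SD of three experiments.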
For orientation: Quantitative PCR measures a nucleic acid by following its amplification.

Series [5] has as its system RAW264.7. As to the kind of experiment: Drug metabolism in mouse RAW264.7 cells assessed as 7-O-galloylquercetin level at 50 uM after 6 hrs by HPLC/ESI-QqTOF/MS analysis. The class given is ADME, cell-based. The conditions noted are these: raw264.7, 6 h. Put shortly:
(§3)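 Cells given 50 μM for up to 6 h, then scraped, washed twice in PBS and sonicated in methanol with 5% acetic acid. Supernatant analysed by UPLC on a phenyl column (water/1% acetic acid/methanol to methanol gradient, 35 °C) with negative ESI-QqTOF MS. Contents expressed as nmol per 10⁶ cells.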

Series [6] deals with T2, Mitogen-activated protein kinase 9/10 (Mus musculus) (UniProt Q9WTU6+Q61831). As to the kind of experiment: Activation of JNK2/3 in mouse RAW264.7 cells assessed as phosphorylation at 50 uM after 30 mins by Western blotting analysis. It is filed as cell-based. In short, it runs like this: as §2
T2 sequence (Q61831 whole entry, looked up): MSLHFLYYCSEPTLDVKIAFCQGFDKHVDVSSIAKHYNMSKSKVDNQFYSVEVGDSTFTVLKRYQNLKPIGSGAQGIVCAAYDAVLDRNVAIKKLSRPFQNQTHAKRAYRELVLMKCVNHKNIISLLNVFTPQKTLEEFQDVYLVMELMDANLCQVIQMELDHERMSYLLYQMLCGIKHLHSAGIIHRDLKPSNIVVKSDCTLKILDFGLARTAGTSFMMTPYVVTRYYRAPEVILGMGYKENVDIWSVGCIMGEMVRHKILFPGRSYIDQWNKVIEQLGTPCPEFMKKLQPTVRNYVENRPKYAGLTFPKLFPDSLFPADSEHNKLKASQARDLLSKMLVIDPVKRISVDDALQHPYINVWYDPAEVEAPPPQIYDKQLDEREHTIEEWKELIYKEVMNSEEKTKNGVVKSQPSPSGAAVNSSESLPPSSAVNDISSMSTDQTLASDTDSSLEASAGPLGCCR
T2 sequence (Q9WTU6 whole entry, looked up): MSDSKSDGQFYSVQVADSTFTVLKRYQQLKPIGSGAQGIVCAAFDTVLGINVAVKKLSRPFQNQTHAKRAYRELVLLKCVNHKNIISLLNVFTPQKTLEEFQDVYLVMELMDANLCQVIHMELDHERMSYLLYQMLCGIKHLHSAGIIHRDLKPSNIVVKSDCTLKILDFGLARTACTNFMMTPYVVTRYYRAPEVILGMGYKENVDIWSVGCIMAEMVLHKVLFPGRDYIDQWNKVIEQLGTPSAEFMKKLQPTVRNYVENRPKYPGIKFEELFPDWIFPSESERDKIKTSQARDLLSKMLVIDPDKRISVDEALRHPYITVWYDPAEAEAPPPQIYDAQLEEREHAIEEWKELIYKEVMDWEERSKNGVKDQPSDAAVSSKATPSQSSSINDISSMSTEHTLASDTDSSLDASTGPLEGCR
Background: In western blotting, separated proteins are transferred to a membrane and probed.

For series [7], the target named is T2, Mitogen-activated protein kinase 9/10 (Mus musculus). As to the kind of experiment: Activation of JNK2/3 in mouse RAW264.7 cells assessed as phosphorylation at 50 uM after 30 mins to 4 hrs by Western blotting analysis. It is filed as cell-based. The following applies: TDE = time-dependent effect. In short, it runs like this:
as §2

Series [8] concerns the target T1, Nuclear factor erythroid 2-related factor 2 (Mus musculus). The series is described as follows: Activation of Nrf2 in mouse RAW264.7 cells assessed as induction of Hmox1 mRNA expression at 50 uM after 6 hrs by real-time PCR analysis in presence of PD98059. It is filed as cell-based. In short, it runs like this:
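Pretreatment 30 min with 0.1% DMSO, 15 μM PD98059, 15 μM SB203580 or 30 μM SP600125, then 50 μM agent for 6 h in serum-free medium. Hmox1 mRNA by TaqMan qPCR normalized to Gapdh, given as percent of agent-induced expression; mean ± SD of three experiments.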

Series [9] shares this target. As to the kind of experiment: Activation of Nrf2 in mouse RAW264.7 cells assessed as reduction of KEAP1 protein level at 50 uM after 1 to 6 hr by Western blotting analysis. The conditions noted are these: TDE = time-dependent effect. The class given is cell-based. In short, it runs like this:
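Whole-cell lysates (20 μg/lane) from serum-starved RAW264.7 cells given 10-50 μM for 6 h or 50 μM for 1-6 h in serum-free medium, 0.1% DMSO vehicle. Keap1 and actin detected by chemiluminescent Western blot; Keap1 band intensity normalized to actin, mean of three experiments.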

Series [10] concerns the target Mitogen-activated protein kinase 8 (Mus musculus) (UniProt Q91Y86). The series is described as follows: Activation of JNK1 in mouse RAW264.7 cells assessed as phosphorylation at Thr183/Tyr185 at 50 uM after 30 mins by Western blotting analysis. It is filed as cell-based. In short, it runs like this: as §2
The nature of series [11]: Drug metabolism in culture medium assessed as 7-O-galloylquercetin level. The class given is physicochemical. Put shortly:
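Compound incubated in culture medium without cells. Medium aliquots diluted 1:1 in methanol with 5% acetic acid, centrifuged, and analysed by phenyl-column UPLC with negative-mode ESI-QqTOF MS.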

Series [12] concerns RAW264.7. As to the kind of experiment: Cytotoxicity against mouse RAW264.7 cells assessed as decreased cell viability at 50 uM after 6 hrs by MTT assay. The class given is cell-based. The conditions noted are these: raw264.7, 6 h. In short, it runs like this:
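Serum-starved RAW264.7 cells exposed 6 h at 10 or 50 μM; 0.1% DMSO control (100% viability), 1.5% Triton X-100 positive control. Cells washed and incubated 2 h at 37 °C with 0.5 mg/mL MTT in serum-free medium. Formazan dissolved in DMSO, A540 read, viability relative to DMSO-treated cells.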

Series [13] deals with T1, Nuclear factor erythroid 2-related factor 2 (Mus musculus). As to the kind of experiment: Activation of Nrf2 in mouse RAW264.7 cells assessed as upregulation of HO1 protein expression at 50 uM after 1 hrs by Western blotting analysis relative to untreated control. It is filed as cell-based. In short, it runs like this:
(§4)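 HO-1 protein in whole-cell lysates (20 μg/lane) of serum-starved RAW264.7 cells after 6 h at 10-50 μM or 50 μM for 1-6 h in serum-free medium, 0.1% DMSO control. Chemiluminescent Western blot; HO-1 densitometry normalized to actin, mean of three experiments.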

In series [14] the test system is RAW264.7. The series is described as follows: Drug uptake in mouse RAW264.7 cells measured per 10^6 cells at 50 uM after 3 hrs. It is filed as ADME, cell-based. The conditions noted are these: raw264.7, 3 h. In short, it runs like this: as §3
Series [15] has as its target T1, Nuclear factor erythroid 2-related factor 2 (Mus musculus). The series is described as follows: Activation of Nrf2 in mouse RAW264.7 cells assessed as upregulation of HO1 protein expression at 50 uM after 4 hrs by Western blotting analysis relative to untreated control. It is filed as cell-based. In short, it runs like this:
as §4

In series [16] the test system is RAW264.7. The series is described as follows: Induction of ROS generation in mouse RAW264.7 cells at 10 to 50 uM after 2 hrs by flow cytometric analysis. The class given is functional, cell-based. Put shortly:
as §1
For orientation: A flow cytometer gives signals particle by particle.

Calls of active or inactive are those of the source. The calls are words filed in the database; no cut-off is given here.

In the case of `O=C(Oc1cc(O)c2c(c1)O[C@H](c1ccc(O)c(O)c1)[C@@H](O)C2=O)c1cc(O)c(O)c(O)c1`, the Activity is 19% in the series on RAW264.7 [1]; “tde” in series [2]; “tde” in [7]; “tde” in series [9]; 72% in the series on RAW264.7 [12]. Also, the Stability entry with RAW264.7 [3] was “Stable”. The fold change (FC) in series [4] came to 13.4; in series [13], 1.1; in series [15] it was 1.6. Also, the figures for the Drug metabolism entry (with RAW264.7 [5]; in [11]) were “Active” and “Not Active”, respectively. Also, the outcome (in series [6]; in [10]; in the series on RAW264.7 [16]) was Active. The result in series [8] was inactive. Moreover, in the series with RAW264.7 [14], the Drug uptake is recorded as 1.03 nmol.
